MIC and Drug uptake data for 4 compounds are collected here from ChEMBL document CHEMBL4373642, “Fluoroquinolone-derived fluorescent probes for studies of bacterial penetration and efflux” (Medchemcomm, 2019).

Data set [1] relates to Escherichia coli. The data set can be described thus: Antibacterial activity against Escherichia coli MB5747 harbouring tolC mutant assessed as reduction in bacterial growth incubated for 18 to 24 hrs by broth microdilution method. The class given is functional. In outline: (§1)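 Broth microdilution in cation-adjusted Mueller Hinton broth. Overnight 37 °C cultures were diluted 50-fold and grown 1.5–3 h to mid-log, then seeded at 5×10^5 CFU mL^-1. Compounds were two-fold serially diluted, final range 0.0039–64 μg mL^-1, in duplicate. Plates were incubated at 37 °C for 18–24 h.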

Data set [2] relates to Pseudomonas aeruginosa. The data set can be described thus: Antibacterial activity against Pseudomonas aeruginosa ATCC 27853 assessed as reduction in bacterial growth incubated for 18 to 24 hrs by broth microdilution method. It counts as functional. In outline: (§2)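 Bacteria grown overnight in cation-adjusted Mueller Hinton broth (CAMHB) at 37 °C, diluted 50-fold and grown 1.5–3 h to mid-log, then inoculated at 5×10^5 CFU mL^-1. Two-fold serial dilutions gave final 0.0039–64 μg mL^-1, plated in duplicate. Incubated 37 °C for 18–24 h.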
Background: Dilution methods test growth across graded concentrations, often in twofold steps.

Data set [3] concerns Pseudomonas aeruginosa. In words: Antibacterial activity against Pseudomonas aeruginosa PAO750 PAO397 harbouring delta efflux pump mutant assessed as reduction in bacterial growth incubated for 18 to 24 hrs by broth microdilution method. It counts as functional. In outline: as §1
Data set [4] relates to Escherichia coli. In words: Antibacterial activity against Escherichia coli MB5746 harbouring lpxC and tolC double mutant assessed as reduction in bacterial growth incubated for 18 to 24 hrs by broth microdilution method. It counts as functional. In outline:
as §1

The test system of data set [5] is Escherichia coli. In words: Antibacterial activity against Escherichia coli ATCC 25922 assessed as reduction in bacterial growth incubated for 18 to 24 hrs by broth microdilution method. It counts as functional. In a few lines: as §2
The subject of data set [6] is Escherichia coli. In words: Antibacterial activity against Escherichia coli MB4902 harbouring lpxC mutant assessed as reduction in bacterial growth incubated for 18 to 24 hrs by broth microdilution method. The class given is functional. In outline:
as §1

For data set [7], the system named is Acinetobacter baumannii. The data set can be described thus: Antibacterial activity against Acinetobacter baumannii ATCC 19606 assessed as reduction in bacterial growth incubated for 18 to 24 hrs by broth microdilution method. The class given is functional. Conditions: ATCC 19606 = CIP 70.34 = JCM 6841; call rule not given here. In a few lines: (§3)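 Bacteria grown overnight in cation-adjusted Mueller Hinton broth (CAMHB) at 37 °C, diluted 50-fold and grown 1.5–3 h to mid-log, then inoculated at 5×10^5 CFU mL^-1. Two-fold serial dilutions gave final 0.0039–64 μg mL^-1, plated in duplicate. Incubated 37 °C for 18–24 h. MIC was the lowest concentration with no visible growth (n ≥ 3).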

The test system of data set [8] is Staphylococcus aureus. In words: Antibacterial activity against Staphylococcus aureus ATCC 25923 assessed as reduction in bacterial growth incubated for 18 to 24 hrs by broth microdilution method. The class given is functional. In outline:
as §3

For data set [9], the system named is Klebsiella pneumoniae. In words: Antibacterial activity against Klebsiella pneumoniae ATCC 13883 assessed as reduction in bacterial growth incubated for 18 to 24 hrs by broth microdilution method. It counts as functional. In a few lines: as §3
Data set [10] deals with Enterococcus faecium. In words: Antibacterial activity against Enterococcus faecium ATCC 35667 assessed as reduction in bacterial growth incubated for 18 to 24 hrs by broth microdilution method. It counts as functional. In a few lines: as §3
For data set [11], the system named is Bacillus subtilis. The data set can be described thus: Antibacterial activity against Bacillus subtilis ATCC 6051 assessed as reduction in bacterial growth incubated for 18 to 24 hrs by broth microdilution method. The class given is functional. In a few lines: as §3
The nature of data set [12]: Drug uptake in Staphylococcus aureus incubated for 30 to 45 mins by Hoechst 33342 and Syto9 staining based confocal microscopy. The class given is ADME. In outline: (§4)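 Colonies from LB agar were grown overnight in CAMHB at 37 °C, diluted ~40-fold and grown to OD600 0.4–0.6. Cells were pelleted, washed in HBSS and incubated with probe (50–100 μM) in HBSS at 37 °C for 30–45 min. […] were stained with Hoechst 33342 (5 μg mL^-1) or Syto-9 (10 μM) for 20 min, and membranes with FM4-64FX (5 μg mL^-1) for 5 min on ice. Samples were mounted and imaged by confocal microscopy.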

The nature of data set [13]: Drug uptake in Escherichia coli AG102 incubated for 30 to 45 mins by Hoechst 33342 and Syto9 staining based confocal microscopy. It counts as ADME. In a few lines: as §4
Data set [14] in a line: Drug uptake in Escherichia coli AG102 incubated for 30 to 45 mins in presence of CCCP by Hoechst 33342 and Syto9 staining based confocal microscopy. It counts as ADME. In outline:
as §4

The term MIC denotes the least concentration at which growth counts as inhibited.

The structures appear in SMILES notation. ≈ marks a conversion by molar mass, not a printed value.

In the case of `[N-]=[N+]=NCCCN1CCN(c2cc3c(cc2F)c(=O)c(C(=O)O)cn3C2CC2)CC1`, the minimum inhibitory concentration (MIC) in [1] is 0.25 to 1 µg/mL (≈ 0.603 to 2.41 µM); in [2] it was 8 to 64 µg/mL (≈ 19.3 to 154 µM); in [3], 32 to 64 µg/mL (≈ 77.2 to 154 µM); in data set [4], 0.25 to 1 µg/mL (≈ 0.603 to 2.41 µM); in [5], 0.06 to 0.25 µg/mL (≈ 0.145 to 0.603 µM); in data set [6], 0.25 to 1 µg/mL (≈ 0.603 to 2.41 µM). Also, the minimal inhibitory concentration (MIC) in data set [7] was 0.25 to 0.5 µg/mL (≈ 0.603 to 1.21 µM); in data set [8], 0.25 µg/mL (≈ 0.603 µM); in data set [9], 0.125 to 0.25 µg/mL (≈ 0.302 to 0.603 µM); in [10], 16 to 64 µg/mL (≈ 38.6 to 154 µM); in [11], 0.06 to 0.25 µg/mL (≈ 0.145 to 0.603 µM).

`CN(C)c1ccc2c(CC(=O)NCc3cn(CCCN4CCN(c5cc6c(cc5F)c(=O)c(C(=O)O)cn6C5CC5)CC4)nn3)cc(=O)oc2c1`: the minimum inhibitory concentration (MIC) is 0.5 to 1 µg/mL (≈ 0.716 to 1.43 µM) in [1]; 32 to 64 µg/mL (≈ 45.8 to 91.6 µM) in data set [2]; 2 to 8 µg/mL (≈ 2.86 to 11.4 µM) in data set [3]; 0.5 to 1 µg/mL (≈ 0.716 to 1.43 µM) in [4]; 2 µg/mL (≈ 2.86 µM) in data set [5]; 2 µg/mL (≈ 2.86 µM) in data set [6]. Further, the MIC is 32 µg/mL (≈ 45.8 µM) in data set [7]; 16 µg/mL (≈ 22.9 µM) in data set [8]; 4 to 32 µg/mL (≈ 5.72 to 45.8 µM) in data set [9]; 32 to 64 µg/mL (≈ 45.8 to 91.6 µM) in [10]; 4 µg/mL (≈ 5.72 µM) in data set [11]. Also, the Drug uptake entry in data set [12] and in [13] was “Active” each time.

Turning to `O=C(O)c1cn(C2CC2)c2cc(N3CCN(CCCn4cc(CNc5ccc([N+](=O)[O-])c6nonc56)nn4)CC3)c(F)cc2c1=O`, the minimum inhibitory concentration (MIC) in data set [1] is 0.125 to 0.25 µg/mL (≈ 0.198 to 0.395 µM); in data set [2] it was 32 to 64 µg/mL (≈ 50.6 to 101 µM); in [3], 4 µg/mL (≈ 6.32 µM); in data set [4], 0.06 to 0.125 µg/mL (≈ 0.0948 to 0.198 µM); in [5], 8 µg/mL (≈ 12.6 µM); in data set [6], 1 to 4 µg/mL (≈ 1.58 to 6.32 µM). Further, the minimal inhibitory concentration (MIC) in [7] was 32 to 64 µg/mL (≈ 50.6 to 101 µM); in data set [8], 32 to 64 µg/mL (≈ 50.6 to 101 µM); in data set [9], 8 to 16 µg/mL (≈ 12.6 to 25.3 µM); in data set [10] it was 32 µg/mL (≈ 50.6 µM); in [11] it was 8 µg/mL (≈ 12.6 µM). In addition, the figures for the Drug uptake entry in data set [12], in data set [13] and in [14] were “Active”, “Not Active” and “Active”, respectively.

Regarding `O=C(O)c1cn(C2CC2)c2cc(N3CCNCC3)c(F)cc2c1=O` [CIPROFLOXACIN], the minimal inhibitory concentration (MIC) in data set [7] lay within 0.5 to 1 µg/mL (≈ 1.51 to 3.02 µM); in data set [8], 0.125 to 0.5 µg/mL (≈ 0.377 to 1.51 µM); in data set [9], 0.015 to 0.06 µg/mL (≈ 0.0453 to 0.181 µM); in data set [10], 1 to 8 µg/mL (≈ 3.02 to 24.1 µM); in [11] it was 0.06 to 0.313 µg/mL (≈ 0.181 to 0.945 µM).
